What all share (type): functional
The test system of test [1] is Mus musculus. In words: Effect on blood glucose levels in healthy mice at subcutaneous dose of 100 mg/kg at 120 min. The method, boiled down:
(§1)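 Healthy (nondiabetic) fasted animals: CBA mice (20-25 g) or Fischer rats (160-200 g), fasted 16 h before treatment. Single iv or sc dose given at zero time; drug dissolved in minimal DMSO, diluted with 0.9% saline. Tail-vein blood sampled over time; glucose measured by enzymatic-colorimetric kit, expressed as mmol/L whole blood; group sizes 6-12.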

Test [2] has as its system Mus musculus. Nature of the test: Hypoglycemic effect of compound 1 hr after subcutaneous administration of a 20 mg/kg dose in alloxanized mice and expressed as hypoglycemic activity ratio (hAR) taking metformin as standard. In short, it runs like this: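 Alloxan-diabetic CBA mice (65 mg/kg iv alloxan, used after 48 h) received 20 mg/kg sc in DMSO/saline. Glucose was measured enzymatically in tail-vein blood and expressed as %BGL at 1 h. HAR = (100 − %BGL of compound)/(100 − %BGL of metformin), with metformin tested at the same dose and route.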

The test system of test [3] is Mus musculus. Nature of the test: Effect on blood glucose levels in healthy mice at subcutaneous dose of 20 mg/kg at 0 min. The method, boiled down: as §1
In test [4] the test system is Mus musculus. Nature of the test: Effect on blood glucose levels in healthy mice at subcutaneous dose of 20 mg/kg at 120 min. The method, boiled down:
as §1

For test [5], the system named is Rattus norvegicus. Nature of the test: Effect on blood glucose levels in healthy rat at subcutaneous dose of 20 mg/kg at 0 min. In short, it runs like this:
as §1

For test [6], the system named is Mus musculus. Nature of the test: Effect on blood glucose levels in healthy mice at intravenous dose of 5 mg/kg at 40 min. In short, it runs like this:
as §1

In test [7] the test system is Mus musculus. In words: Effect on blood glucose levels in healthy mice at intravenous dose of 20 mg/kg at 60 min. In short, it runs like this:
as §1

Test [8] has as its system Rattus norvegicus. In words: Effect on blood glucose levels in healthy rat at subcutaneous dose of 20 mg/kg at 60 min. The method, boiled down:
as §1

The subject of test [9] is Mus musculus. In words: Effect on blood glucose levels in healthy mice at intravenous dose of 5 mg/kg at 0 min. The method, boiled down:
as §1

Test [10] deals with Mus musculus. Nature of the test: Effect on blood glucose levels in healthy mice at intravenous dose of 20 mg/kg at 0 min. In short, it runs like this:
as §1

In test [11] the test system is Mus musculus. In words: Effect on blood glucose levels in healthy mice at intravenous dose of 20 mg/kg at 40 min. The method, boiled down: as §1
For test [12], the system named is Mus musculus. In words: Hypoglycemic effect of compound 1 hr after subcutaneous administration of 20 mg/kg dose in alloxanized mice and expressed as percent of initial blood glucose level. The method, boiled down:
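CBA mice of either sex, 20-25 g, made diabetic by single tail-vein alloxan monohydrate 65 mg/kg and tested 48 h later. Compound given sc at 20 mg/kg, dissolved in minimal DMSO and diluted with 0.9% saline. Tail-vein blood sampled before dosing and at 1 h. Glucose measured by enzymatic-colorimetric kit and expressed as percent of the initial sample.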

The subject of test [13] is Mus musculus. In words: Effect on blood glucose levels in healthy mice at intravenous dose of 5 mg/kg at 60 min. The method, boiled down: as §1
The subject of test [14] is Mus musculus. Nature of the test: Effect on blood glucose levels in healthy mice at subcutaneous dose of 100 mg/kg at 60 min. In short, it runs like this:
as §1

The test system of test [15] is Mus musculus. In words: Effect on blood glucose levels in healthy mice at subcutaneous dose of 100 mg/kg at 0 min. The method, boiled down:
as §1

In test [16] the test system is Mus musculus. Nature of the test: Effect on blood glucose levels in healthy mice at subcutaneous dose of 20 mg/kg at 60 min. The method, boiled down: as §1

Here are results for 11 molecules from ChEMBL document CHEMBL1128586, “Antihyperglycemic N-sulfonyl-1a,2,6,6a-tetrahydro-1H,4H- [1,3]dioxepino[5,6-b]azirines: synthesis, X-ray structure analysis, conformational behavior, quantitative structure-property relationships, and quantitative structure-activity relationships” (J Med Chem, 1995).

Each structure is given as a SMILES string.

For `CC(=O)Nc1ccc(S(=O)(=O)N2[C@@H]3COCOC[C@@H]32)cc1` (stereo partly specified), the Blood glucose is given as 13.17 mM (l of whole blood)-1 in test [1]; 12.43 mM (l of whole blood)-1 in test [3]; 13.15 mM (l of whole blood)-1 in test [4]; 5.52 mM (l of whole blood)-1 in test [5]; 8.61 mM (l of whole blood)-1 in [6]; 8.82 mM (l of whole blood)-1 in [7]. Besides, the Blood glucose in test [8] is given as 5.44 mM (l of whole blood)-1; in test [9] it was 8.35 mM (l of whole blood)-1; in test [10], 8.83 mM (l of whole blood)-1; in [11], 9.3 mM (l of whole blood)-1; in test [13], 8.72 mM (l of whole blood)-1; in test [14], 12.09 mM (l of whole blood)-1. Also, the Blood glucose in test [15] is 11.72 mM (l of whole blood)-1; in test [16] it was 14.41 mM (l of whole blood)-1. Moreover, the HAR in test [2] is 4.5. In [12], this molecule came in with a BGL of 37%.
Regarding `Cc1ccc(S(=O)(=O)N2[C@@H]3COCOC[C@@H]32)cc1` (stereo partly specified), the HAR in test [2] is reported as 0.42. In test [12], this molecule had a BGL of 94%.
For `O=S(=O)(c1ccc(Br)cc1)N1[C@@H]2COCOC[C@@H]21` (stereo partly specified), in that order: -0.5 and 107%.
For `O=S(=O)(c1ccccc1)N1[C@@H]2COCOC[C@@H]21` (stereo partly specified), in that order: 3.36 and 53%.
For `CC(=O)Nc1ccc(S(=O)(=O)N2[C@@H]3CO[C@H](C(C)C)OC[C@@H]32)cc1` (stereo partly specified), in that order: 1.08 and 84.8%.
With `CC(=O)Nc1ccc(S(=O)(=O)N2[C@@H]3CO[C@@H](C(C)C)OC[C@@H]32)cc1` (stereo partly specified), in test [2], the HAR came to 1.07. This molecule also displayed a BGL in test [12] of 85%.
For `CC(C)[C@@H]1OC[C@@H]2[C@H](CO1)N2S(=O)(=O)c1ccc([N+](=O)[O-])cc1` (stereo partly specified), in that order: 1.57 and 78%.
For `O=S(=O)(c1ccc(F)cc1)N1[C@@H]2COCOC[C@@H]21` (stereo partly specified), in that order: 1.71 and 76%.
In the case of `COc1ccc(S(=O)(=O)N2[C@@H]3COCOC[C@@H]32)cc1` (stereo partly specified), the HAR in [2] was determined as 1.57. The BGL in test [12] worked out at 78%.
For `O=S(=O)(c1ccc(Cl)cc1)N1[C@@H]2COCOC[C@@H]21` (stereo partly specified), in that order: 1.64 and 77%.
For `CN(C)C(=N)NC(=N)N` [METFORMIN], in that order: 1 and 86%.
